# The list is not random: actives were taken first. Their share in the collection is about 2.9%.
# TRPC4 block: inhibitors of mouse TRPC4 channel | HEK293 TRPC4beta/mu-opioid, DAMGO-evoked Fluo4 calcium flux; hits give low values | 300,000 compounds, 0.39% hits | Q9QUQ5 | B-score at 10 µM;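 active = B-score over 3 SD under the library average, no early fluorescence shift, positive overall ratio signal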
#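 material = TRPC4beta/mu-opioid receptor HEK293 cell line | probe or stimulus = sequential submaximal and maximal DAMGO stimulation | compound dosing = one concentration per compound | measured by = Fluo4 Ca2+ flux fluorescence | evaluation = integrated fluorescence ratio relative to baseline, converted to per-well B score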
# TRPC6 inh: inhibitors of mouse TRPC6 channel. B-score at 10 µM. HEK293-TRPC6, membrane potential dye, ACh-evoked depolarization; hits give low values. 310,000 compounds, 1.1% hits. Q61143;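 active = B-score under library mean minus 3 SD, initial fluorescence not abnormally high, positive integrated signal ratio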;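 also: B-score derived from integrated fluorescence ratio over the kinetic read; more negative B-score means stronger inhibition of depolarization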
# TRPC6 activator: mouse TRPC6 channel activation. Q61143. HEK293-TRPC6 membrane potential dye fluorescence; hits give high values. B-score at 10 µM. 310,000 compounds, 0.13% hits. AID 2550;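 active = B-score of the integrated fluorescence ratio above library mean plus 3 SD, and starting fluorescence ratio within library mean plus 5 SD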;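 also: higher score means more depolarization so channel activation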
# Kir21 inh: blocks the mouse Kir2.1 inward-rectifier potassium channel. B-score at 10 µM. 310,000 compounds, 0.85% hits. P35561. HEK293-Kir2.1, FluxOR thallium flux fluorescence; hits give low values. AID 1672;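 active = fluorescence ratio B-score at or below minus 3 SD of library scores, with starting-brightness B-score within 2 SD, cut at about -4.2 in these data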;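 also: channel flux triggered by added potassium and thallium sulfate stimulus; B-score of peak minus minimum fluorescence over baseline after thallium stimulus; more negative B-score means stronger Kir2.1 block with less thallium influx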
# Target sequence (P35561 whole entry, looked up): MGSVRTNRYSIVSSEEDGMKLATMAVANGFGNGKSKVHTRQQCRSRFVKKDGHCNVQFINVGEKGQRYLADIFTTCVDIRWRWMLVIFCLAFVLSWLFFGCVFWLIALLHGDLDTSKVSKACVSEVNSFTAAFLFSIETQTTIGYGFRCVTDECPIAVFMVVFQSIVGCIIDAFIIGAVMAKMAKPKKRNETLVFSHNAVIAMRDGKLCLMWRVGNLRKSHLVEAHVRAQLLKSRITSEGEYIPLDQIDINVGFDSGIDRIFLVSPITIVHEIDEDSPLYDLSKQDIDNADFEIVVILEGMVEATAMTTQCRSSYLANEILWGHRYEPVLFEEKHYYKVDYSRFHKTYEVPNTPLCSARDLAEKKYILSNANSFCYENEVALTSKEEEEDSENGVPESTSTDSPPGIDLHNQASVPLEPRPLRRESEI
# TRPC4 PAM: allosterically enhances the mouse TRPC4 cation channel; HEK293 TRPC4beta/mu-opioid, DAMGO EC20, Fluo-4 Ca2+ flux; hits give high values; AID 2227; 310,000 compounds, 0.42% hits; B-score at 10 µM; Q9QUQ5;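 active = B-score of calcium response area above 5 SD of library B-scores, with initial fluorescence ratio within 5 SD of library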
# TRPC4 act: activators of mouse TRPC4 channel. 310,000 compounds, 0.49% hits. AID 2237. HEK293 TRPC4beta/mu-opioid, Fluo4 calcium fluorescence; hits give high values. Q9QUQ5. B-score at 10 µM;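 active = B-score above 5 SD of library B-scores, and initial fluorescence ratio not above library mean plus 5 SD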;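 also: positive B-score marks a calcium rise read as TRPC4 activation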
#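 Assay system: HEK293 cells stably co-expressing mouse TRPC4beta and mu-opioid receptor / Timing: Fluo4 dye loading 45 min at room temperature, 110 s recording / Signal: Fluo4 calcium-sensitive dye fluorescence, kinetic, 1 Hz baseline / Read-out: integrated baseline-normalised fluorescence ratio, converted to per-well B score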
# Hits are given with their value; 0 = inactive.
SMILES,TRPC4 block,TRPC6 inh,TRPC6 activator,Kir21 inh,TRPC4 PAM,TRPC4 act
Cc1cc(C)c(C)c(OCCCOc2cccc3cccnc23)c1,0,0,0,0,19,0
Oc1c(CN2CCCCC2)cc(Br)c2cccnc12,-7,0,0,0,0,0
CC(C)c1ccccc1OCCCCN1CCCCC1,0,0,0,-5.05,0,0
CCOC(=O)CS(=O)(=O)c1nc(-c2ccc(F)cc2)cc(C(F)(F)F)n1,0,0,0,-4.5,0,0
Cc1nn(C(C)(C)C)c(OC(=O)c2ccc3c(c2)OCO3)c1Sc1ccccc1,0,0,0,0,0,0
Cc1cc(Cl)cc(Cl)c1OCCCCN(C)C,0,0,0,0,36,0
CC(C)n1cc(CN2CCCC(CNS(=O)(=O)c3cccc4cccnc34)C2)cn1 (configuration not stated),0,0,0,0,0,0
CN(CCc1ccccn1)C(=O)CC1C(=O)NCCN1Cc1cccc(F)c1 (configuration not stated),0,0,0,0,0,186
CC1CCC(NC(=S)NCCN(C)C)CC1 (configuration not stated),0,0,0,0,0,0
Cc1cc(C(=O)NCCCN2CCN(c3cc(Cl)ccc3C)CC2)n(-c2ccccc2)n1,-6,0,0,0,0,0
CC(=O)Oc1cc2c(C(=O)NCc3ccncc3)c(C)oc2c2ccccc12,0,0,0,0,0,0
Cc1ccc2sc(N(CCCN(C)C)C(=O)c3ccc(S(=O)(=O)N4CCc5ccccc5C4)cc3)nc2c1C,0,0,0,0,0,0
CC(C)Cc1ccc(CN2CCCC(NC(=O)CSc3nncn3C)C2)cc1 (configuration not stated),0,0,0,0,0,0
CCn1ccnc1CN1CCc2c([nH]c3ccccc23)C1C(C)(C)C (configuration not stated),0,0,0,-7.65,0,0
CCCCNS(=O)(=O)c1ccc2nc(-c3cccnc3)cc(C(=O)NCCCN(CC)CC)c2c1,0,0,0,0,0,0
CCc1cccc(NC(=O)CCCn2nc(CC)n3c(cc4occc43)c2=O)c1,0,0,0,-5.02,0,0
Clc1ccc(OCCCN2CCCC2)cc1Cl,0,0,0,0,11,0
CC(C)n1c(NCc2ccccc2O)nc2ccccc21,-6,0,0,0,0,0
Cc1ccccc1NC(=O)COC(=O)c1ccc(CSc2ccc(Cl)cc2)cc1,0,0,0,0,0,0
CC(C)c1ccccc1OCCCCCN1CCOCC1,0,0,0,0,13,0
C/C(CC(=O)Nc1cccc(C(F)(F)F)c1)=N\NC(=O)Cc1ccccc1,0,0,0,0,0,0
COc1cccc(CN2CCNC(=O)C2CC(=O)N(C)CCc2ccccn2)c1OC (configuration not stated),0,0,0,0,0,93
N#C/C(=C(/O)COC(=O)COc1cccc(Br)c1)c1nc2ccccc2[nH]1,0,0,0,0,0,0
Cn1c(CN2CCN(c3cccc(Cl)c3)CC2)nc2ccccc21,0,0,0,0,0,84
Cc1ccc(NC(=O)CCC(=O)NNC(=O)COc2ccc([N+](=O)[O-])cc2)c(C)c1,0,0,0,0,0,0
CN(Cc1ccccn1)C(=O)CC1C(=O)NCCN1Cc1cccc(Oc2ccccc2)c1 (configuration not stated),0,0,0,0,0,0
CC1CCC(C(=O)c2c(O)c3ccccc3oc2=O)CC1 (configuration not stated),0,0,0,0,0,44
CCS(=O)(=O)N1N=C(c2cccs2)CC1c1cc2cc(C)ccc2nc1Cl (configuration not stated),0,0,0,0,0,0
COc1ccc(NC(=O)CSc2ccc3nnc(CCNC(=O)c4ccccc4)n3n2)cc1,0,0,0,0,0,0
C=CCn1c(SCC(=O)c2ccc(NS(=O)(=O)c3ccccc3)cc2)nnc1-c1cccs1,0,0,0,0,18,0
